In PubChem BioAssay AID588823 (The Scripps Research Institute Molecular Screening Center, 2011):
Active and inactive are the calls of the source.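 How the source made its calls: active means at least 50% inhibition of the target enzyme pPAFAH in mouse brain after oral dosing, with fewer than two other serine hydrolases also hit; inactive means weaker pPAFAH inhibition or two or more other hydrolases hit.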

Legend:
Assay in all cases: in vivo serine hydrolase selectivity, brain membranes – fluorescence, gel-based ABPP, mouse, in vivo study, late-stage follow-up (AID 588823)
pPAFAH = details: mouse brain membrane proteome, oral dosing, stronger effect = higher value, dose or concentration not given here
Procedure, shortened: (§1)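 Material: wild-type mouse brain membrane fraction / Amount: 1 mg/mL membrane protein / Buffer or medium: DPBS / Compound: 50 mg/kg orally in PEG300 / Schedule: 4 h dosing, 30 min probe labelling at 37 °C / Signal: in-gel fluorescence scanning after SDS-PAGE separation / Controls: vehicle-dosed mice high, blank gel background low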

CES1 = details: mouse brain membrane proteome, oral dosing, stronger effect = higher value, dose or concentration not given here
Procedure, shortened: as §1

Anti-targets = details: mouse brain membrane proteome, oral dosing, FP-Rh probe
Procedure, shortened: as §1

Cc1cc(N2CCN(C(=O)Oc3ccc(-c4ccccc4)cn3)CC2)c2ccccc2n1
inhibition (pPAFAH): 95.5%
inhibition (CES1): 90%
outcome (Anti-targets): inactive
anti-target count (Anti-targets; number of FP-Rh anti-targets, stronger effect = lower value): 0
